# Compound activity: PubChem, The Scripps Research Institute Molecular Screening Center
# PLC-beta3 inh: human PLC-beta3 inhibitors, primary screen, biochemical, fluorescence | 1-phosphatidylinositol 4,5-bisphosphate phosphodiesterase beta-3 (Homo sapiens), Q01970 | Purified PLC-beta3, fluorogenic substrate | inhibition, % at 12.2 µM | hit rate 0.18% among 370,000; in the data active = inhibition above about 11%;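 note: 0% = median of compound wells on plate and 100% = full blocker control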
# HGIII-sPLA2 inh: human group III sPLA2 inhibitors, primary screen, biochemical, QFRET, BODIPY PC-A2 liposome substrate | Group 3 secretory phospholipase A2 (Homo sapiens), Q9NZ20 | QFRET BODIPY PC-A2 liposome hydrolysis, fluorescence | inhibition, % at 12.2 µM | hit rate 0.56% among 370,000;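 active = inhibition above mean plus 3 SD of compounds lying within the high and low control bounds, cut at about 19% in these data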;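 note: 0% = median of test compound wells and 100% = no enzyme DMSO wells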
# procasp3 activ: activators of human procaspase-3 D3A mutant, primary screen, biochemical, absorbance, PC-3 D3A mutant, single concentration. Caspase-3 (Homo sapiens), P42574. recombinant procaspase-3 D3A, Ac-DEVD-pNA absorbance 405 nm. activation, % at 8.5 µM. hit rate 0.11% among 330,000;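 active = activation above the mean of all tested compounds plus 3 SD, cut at about 21% in these data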;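 note: 0% = DMSO alone and 100% = DMSO wells spiked with extra 5 µM PC-3 D3A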
# Target sequence (P42574 whole entry D9A/D28A/D175A): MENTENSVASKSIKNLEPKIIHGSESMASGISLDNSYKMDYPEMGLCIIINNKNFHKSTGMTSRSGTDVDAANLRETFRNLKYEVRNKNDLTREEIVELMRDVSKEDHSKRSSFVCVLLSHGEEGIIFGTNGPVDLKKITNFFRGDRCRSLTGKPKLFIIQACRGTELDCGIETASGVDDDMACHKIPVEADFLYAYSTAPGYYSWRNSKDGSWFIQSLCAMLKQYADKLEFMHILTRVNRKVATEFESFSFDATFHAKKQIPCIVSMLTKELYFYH
#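 Technique: 405 nm absorbance of p-nitroaniline, reads at 0 and 120 min; Test system: Procaspase-3 D3A mutant; Incubation: 1 h enzyme-compound preincubation, then 2 h substrate reaction, 25 °C; Repeats: singlicate, each compound tested once; Benchmarks: low control DMSO wells, high control DMSO plus 5 µM PC-3 D3A.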
# PLC-gamma1 inh: PLC-gamma1 enzyme inhibitors, primary screen, biochemical, fluorescence, purified enzyme; 1-phosphatidylinositol 4,5-bisphosphate phosphodiesterase gamma-1 (Homo sapiens), P19174; fluorogenic substrate; inhibition, % at 12.2 µM; hit rate 0.84% among 370,000; AID 720700, 2013
# proCasp7 act: procaspase-7 activators, primary screen, counter-screen for procaspase-3 activator project, biochemical, absorbance, HTS, human. hit rate 0.093% among 330,000. AID 463210, 2010. activation, % at 8.5 µM. recombinant procaspase-7, Ac-DEVD-pNA absorbance 405 nm; D23A/D198A/D206A triple mutant, cannot self-cleave; scale: DMSO 0, 5 µM enzyme 100. Caspase-7 (Homo sapiens), P55210;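 active = percent activation above the screen-wide mean plus 3 SD, cut at about 25% in these data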
# Target sequence (P55210 whole entry D23A/D198A/D206A): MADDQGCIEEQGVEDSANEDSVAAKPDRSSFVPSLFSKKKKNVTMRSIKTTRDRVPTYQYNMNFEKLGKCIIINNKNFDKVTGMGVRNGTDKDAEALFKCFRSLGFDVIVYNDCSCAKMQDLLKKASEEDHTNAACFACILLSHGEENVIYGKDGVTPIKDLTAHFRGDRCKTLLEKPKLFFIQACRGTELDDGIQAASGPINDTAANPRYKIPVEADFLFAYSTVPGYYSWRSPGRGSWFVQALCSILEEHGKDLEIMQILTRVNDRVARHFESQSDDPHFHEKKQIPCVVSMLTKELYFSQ
#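 Assay system: Uncleavable procaspase-7 mutant enzyme; Input: 2 µM procaspase-7 mutant as dispensed; Also added: DEVD-pNA substrate; Medium: Zinc-free HEPES pH 7.4 with 300 mM NaCl, 0.01% Triton X-100; Timing: 1 h compound preincubation, 2 h substrate cleavage, 25 °C; Measured by: Epi-absorbance of released pNA at 405 nm, two timepoints.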
# PLCgamma1 ctr: PLC-gamma1 enzyme inhibitors, counter-screen for PLC-beta3 inhibitor project, biochemical, fluorescence; shares compounds with PLC-gamma1 inh; purified PLC-gamma1, fluorogenic substrate; inhibition, % at 12.3 µM; hit rate 3.1% among 3,300; AID 743258, 2014
# PLCbeta3 conf: PLC-beta3 inhibitor confirmation, biochemical, fluorescence, purified enzyme; shares compounds with PLC-gamma1 inh; fluorogenic substrate fluorescence; inhibition, % at 12.3 µM; hit rate 1% among 3,300; AID 743261, 2014; in the data active = inhibition above about 11%
# * marks the source's active call; other numbers are inactive results; · = no result given. A selection: hits, their analogues and other compounds. The true share with any hit is near 1.6%. Cut-off read from the data, not from the text of the source, unless noted: active = inhibition above about 9.5%; inactive = the rest.
SMILES,PLC-beta3 inh,HGIII-sPLA2 inh,procasp3 activ,PLC-gamma1 inh,proCasp7 act,PLCgamma1 ctr,PLCbeta3 conf
CC(C)[C@H](NC(=O)c1ccccc1)C(=O)OCc1nnc(-c2ccccc2)o1,-4.5,7.0,-5.4,12.2*,3.1,-2.7,-1.0
CNC(=O)C1Cc2c(-c3cccc(F)c3)ccnc2O1 (stereo unspecified),3.6,8.9,·,16.2*,·,-3.8,0.7
S=C(NCCCc1cnc[nH]1)NCCCN(Cc1ccc(Cl)cc1)c1ccc(Br)cn1,8.8,-7.6,·,10.8*,·,4.1,3.0
Cc1ccccc1NC(=O)c1ccc(NC(=O)C2CC(=O)OC23CCCCC3)cc1 (stereo unspecified),-2.2,-7.6,·,0.5,·,·,·
CCCCN(C=O)c1c(CC)nc2ccc(C(=O)NCCOc3ccc(OC)cc3)cn12,-15.2,-7.9,·,-7.0,·,·,·
COc1ccccc1COC(=O)c1cccc(S(=O)(=O)N2CCCC2)c1,11.1*,-19.8,·,10.3*,·,10.8*,14.2*
CCC(O)c1cnc(OCc2ccccc2)nc1OCc1ccccc1 (stereo unspecified),-0.9,-7.4,·,1.3,·,·,·
Cc1ccc(N(C(=O)CNC(=O)c2ccco2)C(C(=O)NC2CCCC2)c2ccncc2)cc1C (stereo unspecified),-6.4,2.5,2.5,-1.1,-3.1,·,·
CC1=C(CC(=O)O)c2cc(F)ccc2C1=Cc1ccc(S(C)(=O)=O)cc1,3.6,-3.8,2.0,1.3,-2.4,·,·
Cc1onc(-c2ccccc2)c1NC(=O)Nc1ccc(OC(F)F)cc1,5.8,-9.3,0.3,-0.5,9.8,·,·
O=C1CN(C(=O)c2ccccc2[N+](=O)[O-])C(c2ccccc2)c2cc(Br)ccc2N1 (stereo unspecified),-5.0,2.7,11.1,9.7*,4.4,-2.7,-8.6
Cc1cc(C)c(C(=O)COC(=O)[C@H](C)Nc2ccc(C(F)(F)F)cc2[N+](=O)[O-])c(C)c1,1.3,4.7,5.5,1.9,8.0,·,·
CCOC(=O)Cc1csc(NC(=O)/C=C/c2ccc(OC)cc2)n1,-27.7,-8.8,4.5,-20.5,-4.9,·,·
O=C(COC(=O)CCc1nc2ccccc2s1)Nc1cccc(S(=O)(=O)N2CCOCC2)c1,3.6,-16.5,3.0,11.3*,-2.2,-2.4,-1.8
Cc1ccc(-c2nnc(SCC(=O)NC3CCCC3)n2N)cc1,8.9,-0.1,4.3,11.6*,11.0,-2.6,0.1
COc1ccc(C(CNC(=O)c2cc3ccccc3o2)N2CCCC2)cc1 (stereo unspecified),-11.8,6.1,-3.0,10.5*,-3.2,-7.8,-4.3
Cc1cccc(N=Nc2c(N)n[nH]c2-c2ccc(Cl)cc2)c1,9.6,-24.0,-12.5,11.2*,12.2,8.0,5.5
C[C@H](CO)N1C[C@H](C)[C@H](CN(C)S(=O)(=O)c2ccc(-n3cccn3)cc2)OCc2cnnn2CCCC1=O,1.4,-1.2,·,0.9,·,·,·
O=C(NCC1CCCCC1)c1cccc(S(=O)(=O)N2CCCC2)c1,-6.0,2.3,9.9,1.3,-8.1,·,·
CCOc1ccc(NC(=O)CSCc2cnn(-c3ccccc3)c2-n2cccc2)cc1,-4.6,-13.5,-3.6,10.1*,-3.9,0.7,-6.9
CC(C)NS(=O)(=O)c1ccc(OCC(=O)Nc2cccc(F)c2)cc1,1.8,-4.0,-5.8,5.4,1.3,·,·
Cc1ccc(S(=O)(=O)N2C[C@H]3[C@H]4C(=O)N(c5ccccc5)C(=O)[C@H]4C[C@H](OC(=O)NCC4CCCCC4)[C@@]3(O)C2)cc1,2.0,-40.4,·,-0.6,·,·,·
CC(C)C(C(=O)NCc1ccco1)N(C(=O)CNS(=O)(=O)c1ccccc1)C1CCCC1 (stereo unspecified),12.5*,-14.6,6.4,3.0,8.3,-0.8,3.6
CN(CC(=O)Nc1cc(C(F)(F)F)ccc1-n1cncn1)Cc1ccccc1N1CCOCC1,-7.4,-2.0,·,-0.6,·,·,·
O=S(=O)(NCCc1c[nH]c2ccccc12)c1ccc(F)cc1,-5.0,-100.3,·,2.2,·,·,·
SMILES,PLC-beta3 inh,HGIII-sPLA2 inh,procasp3 activ,PLC-gamma1 inh,proCasp7 act,PLCgamma1 ctr,PLCbeta3 conf
COc1ccc(C(=O)C2CCCN(C(=O)CSC)C2)cc1OC (stereo unspecified),7.8,8.2,-3.0,14.0*,-3.1,-2.7,-0.2
CCC(C)(O)C(=O)N[C@H]1CCCN1C(=O)/C=C/c1ccccc1 (stereo partly specified),4.4,11.8,-3.6,10.6*,6.4,-8.1,-22.9
CNc1ncnc2c1ncn2[C@H]1CN(Cc2cccc3ccccc23)C[C@@H](CO)O1,1.2,0.1,·,-0.8,·,·,·
COc1ccc(N(C)C(=O)CCS(=O)(=O)c2cccc3nonc23)cc1,11.4*,4.3,-4.3,7.9,7.6,-3.5,-0.1
CC(=O)Nc1ccc(CNc2nc(NCC3CC3)nc3ccsc23)cc1,3.7,-12.6,·,4.7,·,·,·
O=C(CN1CCCCCC1)N/N=C/c1cccs1,10.1,6.9,2.8,15.8*,-0.4,-8.8,-6.4
CCNCCC(CCC(C)C)c1ccc2c(c1)OCO2 (stereo unspecified),-1.3,-4.3,2.7,8.3,8.6,·,·
Cc1cnc(NC(=O)CSc2ccccc2)s1,3.5,1.4,6.2,7.4,-7.1,·,·
CC(C)NC(=S)N/N=C/c1ccccc1[N+](=O)[O-],-2.0,-2.5,-4.4,-2.7,-3.0,·,·
Cc1noc(C)c1COc1ccccc1C(=O)NCCc1ccc(S(N)(=O)=O)cc1,-6.1,-0.7,0.1,-1.7,9.4,·,·
NC(N)=NS(=O)(=O)c1ccc(NC(=S)NC(=O)/C=C/c2cccs2)cc1,-1.9,7.2,-4.2,13.1*,1.3,-0.8,-1.7
COc1ccc(NC(=O)CCCN2C(=O)CCC2=O)cc1Cl,2.6,-3.8,-3.0,11.0*,11.2,-5.5,-1.2
O=C(N1CCOCC1)N1CCN(Cc2ccccc2)CC1,4.4,11.7,-3.1,10.2*,10.4,6.1,-11.5
CCCCNC(=O)C1CC(=O)N(C2CCCC2)C1 (stereo unspecified),0.3,-0.4,2.6,11.9*,9.8,-5.1,-2.7
Cc1cccc(NC(=S)NNC(=O)c2ccco2)c1,2.0,16.7,-4.4,3.1,0.6,·,·
